# Laboratory results published in ChEMBL document CHEMBL4477203 (J Med Chem, 2016).
# Numbered stars: 1 amine (or outer) side, 2 acyl side, 3 side chain; on linkers, the order of the positions; unused ones are H or OH. Bridge positions count the residues as written; N and C are the ends. Square brackets hold non-standard residues; d marks the D form. Peptide text beside a SMILES is read from it. I, II: the chains in the order shown. X2 = NCCCCNC(=O)/N=C(\N)NCCC[C@H](N[*:1])C(=O)[*:2]; Suberoyl = O=C(CCCCCCC(=O)[*:2])[*:1]
# Columns and labels:
# [1] = target: T1, Neuropeptide Y receptor type 4 (Homo sapiens, UniProt P50391); assay: Displacement of [3H](2R,7R)-10 from human NPY Y4 receptor expressed in CHO cells co-expressing Gqi5-mtAEQ after 90 mins in presence of L-15 medium by liquid scintillation counting; assay type: cell-based
# [2] = target: T1, Neuropeptide Y receptor type 4; assay: Displacement of [3H]18 from human NPY Y4 receptor expressed in CHO cells co-expressing Gqi5-mtAEQ after 90 mins by liquid scintillation counting; assay type: cell-based
# [3] = target: T1, Neuropeptide Y receptor type 4; assay: Agonist activity at human NPY Y4 receptor expressed in CHO cells co-expressing Gqi5-mtAEQ assessed as induction of calcium mobilization by aequorin luminescence assay; assay type: functional, cell-based
# Summary of the method: (§1)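 Luminescence was integrated as area under the curve and normalized to the response to 1 µM PP. Data are means ± SEM of at least 3 independent experiments, each run in triplicate.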
# [4] = target: T1, Neuropeptide Y receptor type 4; assay: Intrinsic activity at human NPY Y4 receptor expressed in CHO cells co-expressing Gqi5-mtAEQ assessed as induction of calcium mobilization by aequorin luminescence assay relative to pancreatic polypeptide; assay type: functional, cell-based; summary of the method: as §1
# [5] = target: T1, Neuropeptide Y receptor type 4; assay: Agonist activity at human NPY Y4 receptor expressed in HEK293 cells co-expressing CRE-Luc gene assessed as inhibition of forskolin stimulated luciferase activity after 4.5 hrs by luminescence assay; assay type: functional, cell-based
# Summary of the method: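 HEK293 cells stably co-transfected with a CRE-controlled firefly luciferase reporter and hY4R, tested in phenol-red-free DMEM, pH 7.4. The maximal inhibition by PP was set to 0% activity (α = 1.0). Data are means ± SEM of at least 3 experiments in triplicate.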
# [6] = target: T1, Neuropeptide Y receptor type 4; assay: Intrinsic activity at human NPY Y4 receptor expressed in HEK293 cells co-expressing CRE-Luc gene assessed as inhibition of forskolin stimulated luciferase activity after 4.5 hrs by luminescence assay relative to pancreatic polypeptide; assay type: functional, cell-based
# Summary of the method: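 HEK293 cells stably co-transfected with a CRE-controlled firefly luciferase reporter and hY4R, tested in phenol-red-free DMEM, pH 7.4. […] The maximal inhibition by PP was set to 0% activity (α = 1.0). Data are means ± SEM of at least 3 experiments in triplicate.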
# [7] = target: T2, Neuropeptide Y receptor type 1 (Homo sapiens, UniProt P25929); assay: Displacement of [3H]UR-MK136 from human NPY Y1 receptor expressed in human MCF7 cells by liquid scintillation counting; assay type: cell-based
# T2 sequence (P25929 whole entry): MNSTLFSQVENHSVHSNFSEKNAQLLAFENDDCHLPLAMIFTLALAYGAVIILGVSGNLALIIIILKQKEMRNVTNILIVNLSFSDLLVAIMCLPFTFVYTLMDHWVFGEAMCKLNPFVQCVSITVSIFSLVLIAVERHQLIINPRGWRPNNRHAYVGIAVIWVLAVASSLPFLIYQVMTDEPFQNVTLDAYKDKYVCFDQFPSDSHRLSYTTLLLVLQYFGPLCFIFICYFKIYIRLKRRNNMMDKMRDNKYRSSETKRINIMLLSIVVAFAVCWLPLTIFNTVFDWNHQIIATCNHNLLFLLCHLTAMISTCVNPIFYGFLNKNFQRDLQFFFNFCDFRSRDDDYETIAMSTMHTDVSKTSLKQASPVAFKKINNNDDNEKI
# [8] = target: T3, Neuropeptide Y receptor type 2 (Homo sapiens, UniProt P49146); assay: Displacement of [3H]propionyl-pNPY from human NPY Y2 receptor expressed in CHO cells co-expressing Gqi5-mtAEQ after 90 mins by liquid scintillation counting; assay type: cell-based
# T3 sequence (P49146 whole entry): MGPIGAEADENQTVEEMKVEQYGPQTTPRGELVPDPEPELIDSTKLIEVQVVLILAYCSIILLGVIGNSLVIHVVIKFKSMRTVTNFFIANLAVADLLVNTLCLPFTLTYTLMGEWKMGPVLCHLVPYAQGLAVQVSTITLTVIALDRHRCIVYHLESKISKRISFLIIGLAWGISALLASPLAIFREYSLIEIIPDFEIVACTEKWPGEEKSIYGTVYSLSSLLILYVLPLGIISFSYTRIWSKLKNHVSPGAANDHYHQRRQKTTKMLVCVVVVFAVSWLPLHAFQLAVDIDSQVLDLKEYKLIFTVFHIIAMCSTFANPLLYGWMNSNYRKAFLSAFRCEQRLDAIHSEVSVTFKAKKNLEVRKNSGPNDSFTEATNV
# Summary of the method: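 Adherent CHO-hY2R-Gqi5-mtAEQ cells in buffer I with 1% BSA and 0.1 mg/mL bacitracin at 22 °C. […] Incubation was 90 min, followed by two ice-cold washes, lysis and scintillation counting.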
# [9] = target: T1, Neuropeptide Y receptor type 4; assay: Displacement of [3H](2R,7R)-10 from human NPY Y4 receptor expressed in CHO cells co-expressing Gqi5-mtAEQ after 90 mins in presence of sodium-free HEPES buffer by liquid scintillation counting; assay type: cell-based
# [10] = target: T4, Neuropeptide Y receptor type 1 (Homo sapiens) (UniProt P25929); assay: Antagonist activity at human NPY Y1 receptor expressed in human HEL cells assessed as inhibition of the pNPY-stimulated intracellular [Ca2+] mobilization by Fura-2 based luminescence spectrometry; assay type: functional, cell-based
# T4 sequence (whole entry): T2 sequence (P25929 whole entry)
# Summary of the method: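 Functional Y1R assay on HEL cells, which express Y1R endogenously. Intracellular Ca2+ was read with Fura-2 on a luminescence spectrometer. Antagonism is expressed as Kb.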
# [11] = target: T5, Neuropeptide Y receptor type 5 (Homo sapiens, UniProt Q15761); assay: Displacement of [3H]propionyl-pNPY from human NPY Y5 receptor expressed in human HEC1b cells after 120 mins by liquid scintillation counting; assay type: cell-based
# T5 sequence (Q15761 whole entry): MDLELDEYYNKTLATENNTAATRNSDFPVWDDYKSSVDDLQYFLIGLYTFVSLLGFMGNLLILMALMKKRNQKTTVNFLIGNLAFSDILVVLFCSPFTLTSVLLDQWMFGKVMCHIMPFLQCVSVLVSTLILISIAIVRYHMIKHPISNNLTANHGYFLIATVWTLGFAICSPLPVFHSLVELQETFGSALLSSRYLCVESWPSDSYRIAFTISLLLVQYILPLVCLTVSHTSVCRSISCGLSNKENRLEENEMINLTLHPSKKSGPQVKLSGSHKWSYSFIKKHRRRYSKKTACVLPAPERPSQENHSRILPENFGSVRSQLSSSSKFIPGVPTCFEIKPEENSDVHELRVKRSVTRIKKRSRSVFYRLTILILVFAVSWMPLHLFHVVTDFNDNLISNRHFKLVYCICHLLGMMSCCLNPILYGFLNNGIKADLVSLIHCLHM
# Summary of the method: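 Adherent HEC-1B-hY5 cells in buffer II with 1% BSA and 0.1 mg/mL bacitracin at 22 °C. […] Incubation was 120 min, followed by ice-cold washes, lysis and scintillation counting.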
# [12] = target: T1, Neuropeptide Y receptor type 4; assay: Binding affinity to human NPY Y4 receptor expressed in CHO cells co-expressing Gqi5-mtAEQ after 90 mins in presence of sodium-free HEPES buffer by liquid scintillation counting; assay type: cell-based
# [13] = target: T1, Neuropeptide Y receptor type 4; assay: Binding affinity to human NPY Y4 receptor expressed in CHO cells co-expressing Gqi5-mtAEQ after 90 mins in presence of L-15 medium by liquid scintillation counting; assay type: cell-based
# [14] = target: T1, Neuropeptide Y receptor type 4; assay: Binding affinity to human NPY Y4 receptor expressed in CHO cells co-expressing Gqi5-mtAEQ assessed as apparent association rate constant after 2 to 180 mins by liquid scintillation counting; assay type: cell-based; settings: tested as the 3H-labelled form
# Summary of the method: (§2)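 Adherent CHO-hY4-Gqi5-mtAEQ cells (about 90% confluent) in buffer I with 1% BSA and 0.1 mg/mL bacitracin at 22 °C. Tritiated radioligand was applied at 1.5 nM for 2–180 min. Wells were washed twice with ice-cold buffer I, lysed and counted. kobs was taken from ln[Beq/(Beq-Bt)] versus time. Data are means of 3 experiments in triplicate.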
# [15] = target: T1, Neuropeptide Y receptor type 4; assay: (§3) Binding affinity to human NPY Y4 receptor expressed in CHO cells co-expressing Gqi5-mtAEQ assessed as fast dissociation rate constant preincubated for 2 hrs followed by addition of (2R,7R)-Diaminooctanedioyl-bis(Tyr-Arg-Leu-Arg-Tyr-amide)Hexa(hydrotrifluoroacetate) by liquid scintillation counting; assay type: cell-based; settings: tested as the 3H-labelled form
# [16] = target: T1, Neuropeptide Y receptor type 4; assay: (§4) Binding affinity to human NPY Y4 receptor expressed in CHO cells co-expressing Gqi5-mtAEQ assessed as slow dissociation rate constant preincubated for 2 hrs followed by addition of (2R,7R)-Diaminooctanedioyl-bis(Tyr-Arg-Leu-Arg-Tyr-amide)Hexa(hydrotrifluoroacetate) by liquid scintillation counting; assay type: cell-based; settings: tested as the 3H-labelled form
# [17] = target: T1, Neuropeptide Y receptor type 4; assay: Binding affinity to human NPY Y4 receptor expressed in CHO cells co-expressing Gqi5-mtAEQ assessed as unspecific binding in presence of (2R,7R)-Diaminooctanedioyl-bis(Tyr-Arg-Leu-Arg-Tyr-amide)Hexa(hydrotrifluoroacetate) by liquid scintillation counting; assay type: cell-based; settings: tested as the 3H-labelled form
# [18] = target: T1, Neuropeptide Y receptor type 4; assay: Binding affinity to human NPY Y4 receptor expressed in CHO cells co-expressing Gqi5-mtAEQ assessed as time required for complete association by liquid scintillation counting; assay type: cell-based; settings: tested as the 3H-labelled form; summary of the method: as §2
# [19] = target: T1, Neuropeptide Y receptor type 4; assay: as §3, with “half life t1/2(1) at 1.5 uM incubated” for “rate constant preincubated”, “in presence of 200-fold excess” for “followed by addition”; assay type: cell-based; settings: tested as the 3H-labelled form
# [20] = target: T1, Neuropeptide Y receptor type 4; assay: as §4, with “half life t1/2(2) at 1.5 uM incubated” for “rate constant preincubated”, “in presence of 200-fold excess” for “followed by addition”; assay type: cell-based; settings: tested as the 3H-labelled form
# [21] = target: T1, Neuropeptide Y receptor type 4; assay: as §4, with “dissociation” for “dissociation rate”, “at 1.5 uM incubated” for “preincubated”, “in presence of 200-fold excess” for “followed by addition”; assay type: cell-based; settings: tested as the 3H-labelled form
# [22] = target: T1, Neuropeptide Y receptor type 4; assay: as §4, with “half life at 1.5 uM incubated” for “rate constant preincubated”, “in presence of 200-fold excess” for “followed by addition”; assay type: cell-based; settings: tested as the 3H-labelled form
# T1 sequence (P50391 whole entry): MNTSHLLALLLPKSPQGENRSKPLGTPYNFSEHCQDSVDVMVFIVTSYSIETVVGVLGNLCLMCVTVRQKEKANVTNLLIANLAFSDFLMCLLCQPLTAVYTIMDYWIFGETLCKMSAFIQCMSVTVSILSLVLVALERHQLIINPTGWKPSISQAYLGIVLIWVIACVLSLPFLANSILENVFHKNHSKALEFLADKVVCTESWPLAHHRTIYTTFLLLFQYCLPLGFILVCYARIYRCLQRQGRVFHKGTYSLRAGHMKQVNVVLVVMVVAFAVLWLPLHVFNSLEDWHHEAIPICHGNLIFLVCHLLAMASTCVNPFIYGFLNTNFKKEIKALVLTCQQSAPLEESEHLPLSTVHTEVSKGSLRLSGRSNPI
SMILES,Ki [1],Ki [2],EC50 [3],Intrinsic activity [4],EC50 [5],Intrinsic activity [6],Ki [7],Ki [8],Ki [9],Kb [10],Ki [11],other results
NCCN(CCNC(=O)c1ccc(C(=O)NCCOCCOCCNC(=O)/N=C(/N)NCCC[C@@H](NC(=O)C(c2ccccc2)c2ccccc2)C(=O)NCc2ccc(O)cc2)cc1)CCNC(=O)c1ccc(C(=O)NCCOCCOCCNC(=O)/N=C(/N)NCCC[C@@H](NC(=O)C(c2ccccc2)c2ccccc2)C(=O)NCc2ccc(O)cc2)cc1,150 nM,630 nM,–,–,–,–,–,–,–,–,–,–
CC(C)C[C@H](NC(=O)[C@H](CCCNC(=N)N)NC(=O)[C@H](Cc1ccc(O)cc1)NC(=O)CCCCCCC(=O)N[C@@H](Cc1ccc(O)cc1)C(=O)N[C@@H](CCCN/C(N)=N/C(=O)NCCCCN)C(=O)N[C@@H](CC(C)C)C(=O)N[C@@H](CCCNC(=N)N)C(=O)N[C@@H](Cc1ccc(O)cc1)C(N)=O)C(=O)N[C@@H](CCCNC(=N)N)C(=O)N[C@@H](Cc1ccc(O)cc1)C(N)=O (I: Y[X2]LRY-NH2 / II: YRLRY-NH2; linker I:N-II:N via Suberoyl),–,–,6.4 nM,0.8,1.7 nM,1.06,410 nM,730 nM,1.2 nM,25.3 nM,140 nM,–
[3H]CC([3H])C(=O)N[C@@H](CCCC[C@H](N)C(=O)N[C@@H](Cc1ccc(O)cc1)C(=O)N[C@@H](CCCNC(=N)N)C(=O)N[C@@H](CC(C)C)C(=O)N[C@@H](CCCNC(=N)N)C(=O)N[C@@H](Cc1ccc(O)cc1)C(N)=O)C(=O)N[C@@H](Cc1ccc(O)cc1)C(=O)N[C@@H](CCCNC(=N)N)C(=O)N[C@@H](CC(C)C)C(=O)N[C@@H](CCCNC(=N)N)C(=O)N[C@@H](Cc1ccc(O)cc1)C(N)=O (stereo partly drawn),–,–,–,–,–,–,–,–,–,–,–,Kd [12]: 0.67 nM; Kd [13]: 9.8 nM
CC(C)C[C@H](NC(=O)[C@H](CCCNC(=N)N)NC(=O)[C@H](Cc1ccc(O)cc1)NC(=O)[C@H](N)CCCC[C@@H](N)C(=O)N[C@@H](Cc1ccc(O)cc1)C(=O)N[C@@H](CCCNC(=N)N)C(=O)N[C@@H](CC(C)C)C(=O)N[C@@H](CCCNC(=N)N)C(=O)N[C@@H](Cc1ccc(O)cc1)C(N)=O)C(=O)N[C@@H](CCCNC(=N)N)C(=O)N[C@@H](Cc1ccc(O)cc1)C(N)=O,2 nM,0.18 nM,–,0.75,1.6 nM,1.03,–,–,–,9.5 nM,–,–
CCC(=O)N[C@@H](CCCC[C@H](N)C(=O)N[C@@H](Cc1ccc(O)cc1)C(=O)N[C@@H](CCCNC(=N)N)C(=O)N[C@@H](CC(C)C)C(=O)N[C@@H](CCCNC(=N)N)C(=O)N[C@@H](Cc1ccc(O)cc1)C(N)=O)C(=O)N[C@@H](Cc1ccc(O)cc1)C(=O)N[C@@H](CCCNC(=N)N)C(=O)N[C@@H](CC(C)C)C(=O)N[C@@H](CCCNC(=N)N)C(=O)N[C@@H](Cc1ccc(O)cc1)C(N)=O,6.3 nM,0.32 nM,14 nM,0.76,4 nM,1,400 nM,420 nM,0.87 nM,–,710 nM,K [14]: 0.0467 min⁻¹; K [15]: 0.0329 min⁻¹; K [16]: 0.0024 min⁻¹; Activity [17]: 10%; TIME [18]: 1.67 h; T1/2 [19]: 0.352 h; T1/2 [20]: 4.82 h; K [21]: 0.0085 min⁻¹; T1/2 [22]: 1.36 h
